How the values were obtained:
CCRF-CEM [1] = assay: Cytotoxicity against chemosensitive CEM-T lymphoblastc leukemia cell line.; type: functional, Homo sapiens
Method in brief: (§1)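 Cells were kept in DMEM/RPMI 1640 with 10% fetal calf serum, 2 mM glutamine and antibiotics. They were seeded at 2500–30 000 cells/well according to growth characteristics and preincubated 24 h at 37 °C, 5% CO2. Four-fold compound dilutions were tested in duplicate for 72 h. MTT was then added for 1–4 h, the formazan was dissolved in 10% SDS (pH 5.5) overnight, and OD was read at 540 nm. Survival was taken relative to mean control, and TCS50 was derived from dose–response curves.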

A549 = assay: Tested for cytotoxicity against human lung adenocarcinoma A549 cell line; type: functional; method in brief: as §1
B16 [2] = assay: Tested for cytotoxicity against mouse melanoma B16 cell line; type: functional; method in brief: as §1
BT-549 = assay: Tested for cytotoxicity against human breast cancer BT549 cell line; type: functional; method in brief: as §1
CCRF-CEM [3] = assay: Tested for cytotoxicity against human T-lymphoblastic leukemia CEM cell line; type: functional; method in brief: as §1
CEM-DNR [4] = assay: Tested for cytotoxicity against human T-lymphoblastic leukemia CEM-DNR 1/C2 cell line; type: functional; method in brief: as §1
CEM-DNR [5] = assay: Tested for cytotoxicity against human T-lymphoblastic leukemia CEM-DNR bulk cell line; type: functional; method in brief: as §1
CEM-VCR 1/D/5 = assay: Tested for cytotoxicity against human T-lymphoblastic leukemia CEM-VCR 1/D5 cell line; type: functional; method in brief: as §1
CEM-VCR 1/F3 = assay: Tested for cytotoxicity against human T-lymphoblastic leukemia CEM-VCR 1/F3 cell line; type: functional; method in brief: as §1
CEM-VCR = assay: Tested for cytotoxicity against human T-lymphoblastic leukemia CEM-VCR bulk cell line; type: functional; method in brief: as §1
DU-145 = assay: Tested for cytotoxicity against human prostate cancer DU145 cell line; type: functional; method in brief: as §1
HT-29 = assay: Tested for cytotoxicity against human colon cancer HT-29 cell line; type: functional; method in brief: as §1
HepG2 = assay: Tested for cytotoxicity against human hepatocellular carcinoma HepG2 cell line; type: functional; method in brief: as §1
K562 [6] = assay: Tested for cytotoxicity against human […] leukemia K562 cell line; type: functional; method in brief: as §1
K562 [7] = assay: Tested for cytotoxicity against human […] leukemia K562-ARA-C cell line; type: functional; method in brief: as §1
K562 [8] = assay: Tested for cytotoxicity against human […] leukemia K562-CdA cell line; type: functional; method in brief: as §1
K562 [9] = assay: Tested for cytotoxicity against human […] leukemia K562-FLU D-CEM cell line; type: functional
Method in brief: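 Cytotoxicity by MTT in fludarabine-resistant K562 subline (K562-FLUD), cultured in DMEM/RPMI 1640 with 10% fetal calf serum. Cells seeded at 2500–30 000/well, preincubated 24 h at 37 °C, 5% CO2. Fourfold dilutions in duplicate, 72 h exposure. MTT 1–4 h, formazan dissolved in 10% SDS overnight, OD 540 nm. Survival relative to control; TCS50 taken from dose–response curves.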

K562 [10] = assay: Tested for cytotoxicity against human […] leukemia K562-GEM cell line; type: functional; method in brief: as §1
SK-MEL3 = assay: Tested for cytotoxicity against human melanoma MEL-3 cell line; type: functional; method in brief: as §1
MDA-MB-238 = assay: Tested for cytotoxicity against human breast cancer MDA-MB-238 cell line; type: functional; method in brief: as §1
LNCaP = assay: Tested for cytotoxicity against human prostate cancer LNCaP cell line; type: functional; method in brief: as §1
MCF7 = assay: Tested for cytotoxicity against human breast cancer MCF-7 cell line; type: functional; method in brief: as §1
NIH3T3 = assay: Tested for cytotoxicity against mouse immortalized fibroblast NIH3T3 cell line; type: functional; method in brief: as §1
OVCAR-3 = assay: Tested for cytotoxicity against human ovarian cancer OVCAR-3 cell line; type: functional; method in brief: as §1
SAOS-2 = assay: Tested for cytotoxicity against human […] Saos2 cell line; type: functional; method in brief: as §1
SW-620 = assay: Tested for cytotoxicity against human colon cancer SW620 cell line; type: functional; method in brief: as §1
U-87 MG = assay: Tested for cytotoxicity against human glioblastoma U87MG cell line; type: functional, U-87MG ATCC; method in brief: as §1
U2OS = assay: Tested for cytotoxicity against human osteosarcoma U2OS cell line; type: functional; method in brief: as §1
Homo sapiens = species on record: Homo sapiens; assay: Tested for cytotoxicity against human normal lymphocytes; type: functional; method in brief: as §1
B16 [11] = assay: Tested for cytotoxicity against mouse melanoma B16F cell line; type: functional; method in brief: as §1

CC(=O)O[C@H]1CC[C@]2(C)[C@H]3CC[C@@H]4C5=C(C(C)C)C(=O)C(=O)[C@]5(C(=O)OCOC(=O)C(C)(C)C)CC[C@@]4(C)[C@]3(C)CC[C@H]2C1(C)C
TCS50 (CCRF-CEM [1]): 105.4 µM

CC(=O)O[C@H]1CC[C@]2(C)[C@H]3CC[C@@H]4C5=C(C(C)C)C(=O)C[C@]5(CO)CC[C@@]4(C)[C@]3(C)CC[C@H]2C1(C)C
TCS50 (CCRF-CEM [1]): 232 µM

CC(=O)OC[C@@]12CC[C@]3(C)[C@H](CC[C@@H]4[C@@]5(C)CC[C@H](OC(C)=O)C(C)(C)[C@@H]5CC[C@]43C)C1=C(C(C)C)C(=O)C2=O
TCS50 (CCRF-CEM [1]): 66 µM

CC(=O)OCOC(=O)[C@]1(COC(C)=O)CC[C@]2(C)[C@H](CC[C@@H]3[C@@]4(C)CC[C@H](OC(C)=O)C(C)(C)[C@@H]4CC[C@]32C)C1=O
TCS50 (CCRF-CEM [1]): 86 µM

COC(=O)C[C@@H]1CC[C@]2(C)[C@H](CC[C@@H]3[C@@]4(C)CC[C@H](OC(C)=O)C(C)(C)[C@@H]4CC[C@]32C)C1=O
TCS50 (CCRF-CEM [1]): 106 µM

CC(=O)O[C@H]1CC[C@]2(C)[C@H]3CC[C@@H]4C(=O)CCC[C@@]4(C)[C@]3(C)CC[C@H]2C1(C)C
TCS50 (CCRF-CEM [1]): >250 µM

CC(=O)OC[C@@]1(CC(=O)O)CC[C@]2(C)[C@H](CC[C@@H]3[C@@]4(C)CC[C@H](OC(C)=O)C(C)(C)[C@@H]4CC[C@]32C)C1=O
TCS50 (CCRF-CEM [1]): 5 µM

CC(=O)OC[C@@]1(C(=O)C(=O)C(=O)C(C)C)CC[C@]2(C)[C@H](CC[C@@H]3[C@@]4(C)CC[C@H](OC(C)=O)C(C)(C)[C@@H]4CC[C@]32C)C1=O
TCS50 (CCRF-CEM [1]): 71 µM

COC(=O)CC[C@]1(C)[C@@H](C(=O)OC)CC[C@@H]2[C@@]3(C)CC[C@H](OC(C)=O)C(C)(C)[C@@H]3CC[C@]21C
TCS50 (CCRF-CEM [1]): >250 µM

CC(=O)O[C@H]1CC[C@]2(C)[C@H]3CC[C@@H]4C(=O)[C@@](CC(=O)C(=O)C(C)C)(C(=O)OCOC(=O)C(C)(C)C)CC[C@@]4(C)[C@]3(C)CC[C@H]2C1(C)C
TCS50 (CCRF-CEM [1]): >250 µM

COC(=O)[C@@]1(CC(=O)O)CC[C@]2(C)[C@H](CC[C@@H]3[C@@]4(C)CC[C@H](OC(C)=O)C(C)(C)[C@@H]4CC[C@]32C)C1=O
TCS50 (CCRF-CEM [1]): 110 µM

CC(=O)O[C@H]1CC[C@]2(C)[C@H]3CC[C@@H]4C5=C(C(C)C)C(=O)C[C@]5(C(=O)O)CC[C@@]4(C)[C@]3(C)CC[C@H]2C1(C)C
TCS50 (CCRF-CEM [1]): >250 µM

CCOC[C@@H]1CC[C@]2(C)[C@H](CC[C@@H]3[C@@]4(C)CC[C@H](OC(C)=O)C(C)(C)[C@@H]4CC[C@]32C)C1=O
TCS50 (CCRF-CEM [1]): 50 µM

COC(=O)[C@@]12CC[C@]3(C)[C@H](CC[C@@H]4[C@@]5(C)CC[C@H](OC(C)=O)C(C)(C)[C@@H]5CC[C@]43C)C1=C(C(C)C)C(=O)C2
TCS50 (CCRF-CEM [1]): 20.4 µM

COC(=O)[C@]1(COC(C)=O)CC[C@]2(C)[C@H](CC[C@@H]3[C@@]4(C)CC[C@H](OC(C)=O)C(C)(C)[C@@H]4CC[C@]32C)C1=O
TCS50 (CCRF-CEM [1]): 120 µM

CC(=O)O[C@H]1CC[C@]2(C)[C@H]3CC[C@@H]4C5=C(C(C)C)C(=O)C[C@]5(C(=O)OCOC(=O)C(C)(C)C)CC[C@@]4(C)[C@]3(C)CC[C@H]2C1(C)C
TCS50 (CCRF-CEM [1]): 62.7 µM

C=C(C)[C@@H]1CC[C@]2(C(=O)O)CC[C@]3(C)[C@H](CC[C@@H]4[C@@]5(C)CC[C@H](O)C(C)(C)[C@@H]5CC[C@]43C)[C@@H]12 [BETULINIC ACID]
TCS50 (A549): 79.3 µM
TCS50 (B16 [2]): 30.5 µM
TCS50 (BT-549): >250 µM
TCS50 (CCRF-CEM [3]): >250 µM
TCS50 (CEM-DNR [4]): >250 µM
TCS50 (CEM-DNR [5]): >250 µM
TCS50 (CCRF-CEM [1]): 20 µM
TCS50 (CEM-VCR 1/D/5): 24.1 µM
TCS50 (CEM-VCR 1/F3): 19.1 µM
TCS50 (CEM-VCR): 68.5 µM
TCS50 (DU-145): 241 µM
TCS50 (HT-29): >250 µM
TCS50 (HepG2): 3.61 µM
TCS50 (K562 [6]): 53.9 µM
TCS50 (K562 [7]): >250 µM
TCS50 (K562 [8]): >250 µM
TCS50 (K562 [9]): >250 µM
TCS50 (K562 [10]): 101 µM
TCS50 (SK-MEL3): 2.65 µM
TCS50 (MDA-MB-238): 195 µM
TCS50 (LNCaP): 244 µM
TCS50 (MCF7): 194 µM
TCS50 (NIH3T3): >250 µM
TCS50 (OVCAR-3): 164 µM
TCS50 (SAOS-2): >250 µM
TCS50 (SW-620): >250 µM
TCS50 (U-87 MG): >228 µM
TCS50 (U2OS): >250 µM
TCS50 (Homo sapiens): >250 µM
TCS50 (B16 [11]): 4.6 µM

Reference: ChEMBL document CHEMBL1146596, “New lupane derived compounds with pro-apoptotic activity in cancer cells: synthesis and structure-activity relationships” (2003)
